Target: T1, NR2F6 (Mus musculus, UniProt P43136)
T1 sequence (P43136 1-390): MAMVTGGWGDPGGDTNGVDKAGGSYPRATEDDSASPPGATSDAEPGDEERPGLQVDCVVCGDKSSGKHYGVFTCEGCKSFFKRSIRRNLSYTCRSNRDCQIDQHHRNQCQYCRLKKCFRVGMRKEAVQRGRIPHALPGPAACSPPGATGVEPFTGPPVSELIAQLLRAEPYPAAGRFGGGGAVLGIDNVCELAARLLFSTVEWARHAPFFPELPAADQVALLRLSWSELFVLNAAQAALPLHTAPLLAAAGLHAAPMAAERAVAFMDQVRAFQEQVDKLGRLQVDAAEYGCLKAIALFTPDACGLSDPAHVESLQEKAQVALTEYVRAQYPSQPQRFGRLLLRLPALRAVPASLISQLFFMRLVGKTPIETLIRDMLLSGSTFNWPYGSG
Experiment: NR2F6/Il17a luciferase assay in transiently transfected HEK293 cells
Type: cell-based
Settings: Maxcyte transfected HEK293 cells, 384-well format, Troglitazone 62.5uM
Procedure, shortened: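 HEK293 cells grown in DMEM with 10% heat-inactivated FBS and 1% penicillin-streptomycin, harvested at 70% confluency, and resuspended in electroporation buffer at 1×10^8 cells/mL. Il17a::luc plus NR2F6 or empty vector was electroporated with DNA amount titrated, then recovered 5 h at 37 °C. Luciferase was read with positive control versus untreated samples.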

SMILES: Cc1c(C)c2c(c(C)c1O)CCC(C)(COc1ccc(CC3SC(=O)NC3=O)cc1)O2 (stereo not shown) [Troglitazone]
- NR2F6's repressive transcriptional response (Il17a luciferase signal): further enhanced

Source: publication PMC9670014 (SLAS discovery : advancing life sciences R & D, 2022)
